From ChEMBL document CHEMBL1154420, “Role of a qnr-like gene in the intrinsic resistance of Enterococcus faecalis to fluoroquinolones” (2007) come the findings set out here.

For assay [1], the system named is Lactococcus lactis. Put plainly: Antibacterial activity against Lactococcus lactis IL-1419 containing ORI23::qnr-cat promoter mutant by twofold dilution method. Type of assay: functional. In a few lines: (§1)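 Heterologous hosts carrying pORI23 or pORI23::qnr-cat (cat reporter downstream of qnr); MICs of ofloxacin, ciprofloxacin, levofloxacin, sparfloxacin and moxifloxacin by standard twofold dilution. Transformants selected on erythromycin 500 μg/ml plus chloramphenicol 20 μg/ml (E. coli DH10B) or erythromycin 5 μg/ml plus chloramphenicol 5 μg/ml (S. aureus, L. lactis). Blood-supplemented agar for L. lactis.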

Assay [2] concerns Escherichia coli. Put plainly: Antibacterial activity against Escherichia coli DH10B by twofold dilution method. Type of assay: functional. The following applies: K-12 substr. DH10B. In a few lines:
as §1

Assay [3] concerns Escherichia coli. Description: Antibacterial activity against Escherichia coli DH10B containing ORI23 promoter by twofold dilution method. The assay is classed as functional. The following applies: K-12 substr. DH10B. In a few lines:
as §1

Assay [4] deals with Escherichia coli. Description: Antibacterial activity against Escherichia coli DH10B containing ORI23::qnr-cat promoter mutant by twofold dilution method. Type of assay: functional. The following applies: K-12 substr. DH10B. The essentials:
as §1

In assay [5] the test system is Staphylococcus aureus. Put plainly: Antibacterial activity against Staphylococcus aureus RN4220 by twofold dilution method. Type of assay: functional. The essentials:
as §1

Assay [6] has as its system Staphylococcus aureus. Description: Antibacterial activity against Staphylococcus aureus RN4220 containing ORI23 promoter by twofold dilution method. Type of assay: functional. In a few lines:
as §1

The subject of assay [7] is Staphylococcus aureus. Put plainly: Antibacterial activity against Staphylococcus aureus RN4220 containing ORI23::qnr-cat promoter mutant by twofold dilution method. Type of assay: functional. The essentials: as §1
Assay [8] deals with Lactococcus lactis. Put plainly: Antibacterial activity against Lactococcus lactis IL-1419 by twofold dilution method. Type of assay: functional. In a few lines: (§2)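 Heterologous-expression MIC by standard twofold dilution; L. lactis IL-1419 transformed with pORI23 vector or pORI23::qnr-cat by electroporation, selected on erythromycin 5 μg/ml plus chloramphenicol 5 μg/ml; routine growth at 37°C on TS agar with 10% horse blood.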

Assay [9] has as its system Lactococcus lactis. Put plainly: Antibacterial activity against Lactococcus lactis IL-1419 containing ORI23 promoter by twofold dilution method. The assay is classed as functional. The essentials:
as §2

For assay [10], the system named is Enterococcus faecalis. Description: Antibacterial activity against Enterococcus faecalis JH2-2 by broth microdilution method. Type of assay: functional.
For assay [11], the system named is Enterococcus faecalis. Put plainly: Antibacterial activity against Enterococcus faecalis JH2-2-omega-pG1KT mutant with inactivated qnr gene by broth microdilution method. The assay is classed as functional.
Assay [12] deals with Enterococcus faecalis. Put plainly: Antibacterial activity against Enterococcus faecalis JH2-2-delta-pG1KT mutant by broth microdilution method. The assay is classed as functional. In general terms: Dilution methods test growth across graded concentrations, often in twofold steps.
Assay [13] has as its system Enterococcus faecalis. Put plainly: Antibacterial activity against Enterococcus faecalis JH2-2 containing ORI23 promoter by broth microdilution method. Type of assay: functional. In a few lines: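 Broth microdilution MIC in Mueller-Hinton broth per CA-SFM, three independent experiments; JH2-2 host carrying pORI23 vector. Narrow dilution series: ofloxacin 1–128 μg/ml (1, 1.5, 2 … 8, 16, 32, 64, 128), ciprofloxacin 0.5–64 μg/ml (0.5, 0.75, 1 … 4, 8, 16, 32, 64). Growth at 37°C.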

In assay [14] the test system is Enterococcus faecalis. Description: Antibacterial activity against Enterococcus faecalis JH2-2-omega-pG1KT/pORI23::qnr-cat mutant with qnr gene complementation by broth microdilution method. Type of assay: functional.
For assay [15], the system named is Enterococcus faecalis. Put plainly: Antibacterial activity against Enterococcus faecalis JH2-2 containing ORI23::qnr-cat promoter mutant overexpressing qnr by broth microdilution method. Type of assay: functional.
Assay [16] relates to Escherichia coli. Description: Inhibition of Escherichia coli DNA gyrase-mediated Escherichia coli pBR322 DNA supercoiling at 1 ug/mL in presence of 0.9 uM histidine6-tagged Enterococcus faecalis qnr protein preincubated before compound administration by agarose gel electrophoresis. The essentials: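 Dialyzed C-terminal His6-tagged Qnr (from E. coli BL21(DE3), IPTG 1 mM, Ni-NTA purified, 0.9 μM) preincubated with E. coli gyrase 1 h at 25°C before drug; then 1 U gyrase, 0.5 μg relaxed pBR322, buffer with 1 mM ATP, pH 7.5, 37°C 30 min; readout by 1% agarose gel, ethidium bromide.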

Assay [17] has as its system Escherichia coli. Description: Inhibition of Escherichia coli DNA gyrase-mediated Escherichia coli pBR322 DNA supercoiling at 1 ug/mL by agarose gel electrophoresis. In a few lines: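 Supercoiling assay: 1 U purified E. coli gyrase with 0.5 μg relaxed pBR322 in 35 mM Tris-HCl pH 7.5, 24 mM KCl, 4 mM MgCl2, 2 mM DTT, 1.8 mM spermidine, 1 mM ATP, 6.5% glycerol, 0.1 mg/ml albumin; drug incubated 1 h 25°C then 30 min 37°C; topoisomers resolved on 1% agarose, ethidium bromide, 16 h at 3.5 V/cm.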

Assay [18] relates to Enterococcus faecalis. Put plainly: microbe, parasite or virus in culture. The following applies: ATCC 29212.

SMILES strings stand for the structures. ≈ marks a conversion by molar mass, not a printed value. Calls of active or inactive are those of the source. No cut-off for these calls is given here.

As to `C[C@@H]1CN(c2c(F)c(N)c3c(=O)c(C(=O)O)cn(C4CC4)c3c2F)C[C@H](C)N1` [SPARFLOXACIN], the MIC was found to be 4 µg/mL (≈ 10.2 µM) in [1]; 0.002 µg/mL (≈ 0.0051 µM) in [2]; 0.004 µg/mL (≈ 0.0102 µM) in [3]; 0.064 µg/mL (≈ 0.163 µM) in assay [4]; 0.125 µg/mL (≈ 0.319 µM) in assay [5]; 0.125 µg/mL (≈ 0.319 µM) in assay [6]. The MIC in assay [7] turned out to be 1 µg/mL (≈ 2.55 µM); in [8], 0.5 µg/mL (≈ 1.27 µM); in [9], 0.5 µg/mL (≈ 1.27 µM).
Turning to `C[C@H]1COc2c(N3CCN(C)CC3)c(F)cc3c(=O)c(C(=O)O)cn1c23.C[C@H]1COc2c(N3CCN(C)CC3)c(F)cc3c(=O)c(C(=O)O)cn1c23.O` [LEVOFLOXACIN], the MIC came to 2 µg/mL in assay [1]; 0.125 µg/mL in [4]; 0.25 µg/mL in [5]; 0.25 µg/mL in [6]; 1 µg/mL in assay [7]; 0.5 µg/mL in assay [8]. This molecule also had an MIC in [9] of 0.5 µg/mL.
As to `O=C(O)c1cn(C2CC2)c2cc(N3CCNCC3)c(F)cc2c1=O` [CIPROFLOXACIN], the MIC in assay [4] amounted to 0.032 µg/mL (≈ 0.0966 µM); in [10], 1.5 µg/mL (≈ 4.53 µM); in assay [11] it was 0.75 µg/mL (≈ 2.26 µM); in [12], 1.75 µg/mL (≈ 5.28 µM); in assay [13], 2 µg/mL (≈ 6.04 µM); in assay [14], 8 µg/mL (≈ 24.1 µM). Further, the MIC in assay [15] stood at 8 µg/mL (≈ 24.1 µM); in assay [7], 2 µg/mL (≈ 6.04 µM); in [8] it was 2 µg/mL (≈ 6.04 µM); in assay [9], 2 µg/mL (≈ 6.04 µM).
`COc1c(N2C[C@@H]3CCCN[C@@H]3C2)c(F)cc2c(=O)c(C(=O)O)cn(C3CC3)c12` [MOXIFLOXACIN]: the MIC in assay [1] came out at 1 µg/mL (≈ 2.49 µM); in assay [2], 0.002 µg/mL (≈ 0.00498 µM); in assay [3] it was 0.002 µg/mL (≈ 0.00498 µM); in assay [4], 0.032 µg/mL (≈ 0.0797 µM); in assay [7] it was 0.25 µg/mL (≈ 0.623 µM); in assay [8], 0.25 µg/mL (≈ 0.623 µM). The molecule also had an MIC in assay [9] of 0.25 µg/mL (≈ 0.623 µM).
On to `CC1COc2c(N3CCN(C)CC3)c(F)cc3c(=O)c(C(=O)O)cn1c23` (centres undefined) [OFLOXACIN], for which the MIC in [1] was 4 µg/mL (≈ 11.1 µM); in [4], 0.125 µg/mL (≈ 0.346 µM); in assay [10] it was 3 µg/mL (≈ 8.3 µM); in assay [11], 1.5 µg/mL (≈ 4.15 µM); in assay [12], 3 µg/mL (≈ 8.3 µM); in assay [13] it was 3.5 µg/mL (≈ 9.69 µM). Also, the MIC in [14] is 32 µg/mL (≈ 88.6 µM); in assay [15], 32 µg/mL (≈ 88.6 µM); in [5] it was 0.5 µg/mL (≈ 1.38 µM); in assay [6], 0.5 µg/mL (≈ 1.38 µM); in [7], 2 µg/mL (≈ 5.53 µM); in [8], 1 µg/mL (≈ 2.77 µM). The MIC in [9] worked out at 1 µg/mL (≈ 2.77 µM); in [18], 2 µg/mL (≈ 5.53 µM). The outcome in [16] was inactive. The outcome in assay [17] was Active.
